What was measured:
[1] = folding enthalpy; higher = less favourable; fluorescence melt of hairpins on a sequencing array, two-state fit; conditions: sodium 0.088 M
Outline: (§1)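 To match UV melts, fitted temperatures were raised by 9.35 °C. These fits were bootstrapped two-state models that gave melting temperature and folding enthalpy, combined by inverse variance over four replicates. The input was normalised Cy3 fluorescence of library hairpins with annealed Cy3 and quencher oligos on a sequenced MiSeq flow cell, imaged in 50 mM Na-HEPES pH 8.0, 25 mM NaCl in 2.5 °C steps up to 60 °C.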

[2] = melting temperature; fluorescence melt of hairpins on a sequencing array, two-state fit, raised by 9.35 °C to match UV melts; conditions: sodium 0.088 M
Outline: as §1

Sequence | folding enthalpy [1] [kcal/mol] | Tm [2] [°C]
GAACGGGGAAACCCATTC (((.(((....))).))) | -19 | 33.2
GACCTACGAAAGTATGTC (((.(((....))).))) | -33.4 | 41
GGAGGCGGAAACACCTCC (((((.(....).))))) | -39.4 | 50.1
GTTTGGGGAAACCTGAAC (((..((....))..))) | -16 | 32
GTATTGGGAAACCGATAC ((((.((....)).)))) | -35.7 | 43.6
GTTACACGAAAGTGAAAC (((.(((....))).))) | -23.6 | 45.3
GGGGTCGAAAGACACCC ((((((....))).))) | -18.2 | 63.1
GATCGAATGTTCGATC ((((((....)))))) | -42.5 | 52.5
GGGTACACGAAAGTGCCC (((..(((....)))))) | -21.2 | 48
GACAGCGAAAGCTTGTC ((((((....))).))) | -22 | 52.6
GCATGTCCGAAAGGATGC (((..(((....)))))) | -16.4 | 40.2
GGACAGACGAAAGTCTCC (((..(((....)))))) | -10.2 | 30.4
GAGGTTGGAAACAACCCC (.(((((....))))).) | -13.2 | 40.5
GGATATCGAAAGATGTCC (((.(((....))).))) | -38.9 | 52
GAAAACGAAAGTTTGTTC ((((((....)))..))) | -13.5 | 28.4
GCGACTGTTCGC ((((....)))) | -22.5 | 47.8
GAGTGCGAAAGCAGACTC ((((((....)))..))) | -18.2 | 44.4
GCAAGCGAAAGCTTCTGC ((((((....)))..))) | -11.5 | 42.1
GGCCTGACGAAAGTCGCC (((..(((....)))))) | -16.3 | 44
CGCTTCGGAAACGATGCG (((.(((....))).))) | -43.3 | 54.6
GATCCGAGTTCGGATC ((((((....)))))) | -47.4 | 58.5
GCTCTGCGAAAGCGGCGC ((.(.((....)).).)) | -17.2 | 50.5
AGCCTGAAAAGGCT (((((....))))) | -18.2 | 66.1
GTAACCGAAAGGTGCTAC ((((((....)))..))) | -13.1 | 39.1

Sequence | folding enthalpy [1] [kcal/mol] | Tm [2] [°C]
GCGCCCGAAAGGGACGC ((((((....))).))) | -27.1 | 68.1
GCTCGACGAAAGTCAAGC (((.(((....))).))) | -27.7 | 51.8
GATCACATACGTGATC ((((((....)))))) | -41.2 | 57.4
GCGATTCGTCGC ((((....)))) | -28.4 | 54.5
GGACGTGGAAACGTGTCC ((((..(....)..)))) | -19.9 | 44.3
CGAGTCGGAAACGAGTCG (((.(((....))).))) | -35.9 | 55.9
GCATACCGAAAGGTTTGC (((.(((....))).))) | -42.2 | 54.4
GCGTCTGAACGC ((((....)))) | -25.2 | 54
GATCTCGATGAGATC ((((((...)))))) | -37.2 | 53
GGACGGGGAAACCCGTTC (.(((((....))))).) | -21.4 | 56.1
GCTACCGAAAGGTTGAGC ((((((....)))..))) | -18.2 | 38.8
GCAGACGAAAGTCGCTGC ((((((....)))..))) | -22.2 | 57.6
GCAAACGAAAGTTGTTGC ((((((....)))..))) | -22.5 | 32.9
GACGACGAAAGTCACGTC ((((((....)))..))) | -19.6 | 41.1
GCGTAGGGACGC ((((....)))) | -13 | 52
GATCGAACGCTCGATC ((((((....)))))) | -40.4 | 50.7
GACTCAGGAAACTGGGTC (((.(((....))).))) | -37.8 | 49.2
GCTTACTCGAAAGAGAGC (((..(((....)))))) | -14.5 | 30.1
GGGTCCGAAAGGATTCCC ((((((....)))..))) | -22.2 | 44.1
GACTCCGAAAGGAATGTC ((((((....)))..))) | -17.7 | 38.6
GTACATCCGAAAGGATAC (((..(((....)))))) | -12.1 | 29.6
GTCCATGGAAACATAGAC (((.(((....))).))) | -17.3 | 30.1
GGGCAGGGAAACCTACCC (((.(((....))).))) | -29.2 | 45.5
GGCTAGGGAAACCTGGTC (.(.(((....))).).) | -30.6 | 35.5

Sequence | folding enthalpy [1] [kcal/mol] | Tm [2] [°C]
GAAAGGACGAAAGTCTTC (((..(((....)))))) | -11.8 | 24.9
GCGAGGTTCGC ((((...)))) | -16.3 | 48.7
GGACTCGAAAGAGTGTCC ((((((....)))..))) | -16.9 | 40.7
GCAACAGGAAACTGTCGC ((.((((....)))).)) | -32.1 | 44.2
GTGAACGGAAACGTCCAC (((.(((....))).))) | -31.9 | 45.1
GTAGACGAAAGTCTATAC ((((((....)))..))) | -12.2 | 42.6
GATCGACCTTTCGATC ((((((....)))))) | -42.9 | 50.6
GAGCAGCGAAAGCTTCTC (((.(((....))).))) | -24.7 | 43.2
GATCAGCGAGCTGATC ((((((....)))))) | -44.7 | 61.4
GTTCACGCGAAAGCGAAC (((..(((....)))))) | -10.2 | 32.7
GAGCTGGGAAACCGGCTC ((((.((....)).)))) | -38.5 | 59.2
GCACCGCGAAAGCAGAGC ((.(.((....)).).)) | -15.2 | 41.5
GCGAGCCTTCGC ((((....)))) | -31 | 53.9
GCCACCCCGAAAGGGGGC (((..(((....)))))) | -11.4 | 55.8
GCCCTGTCGAAAGACGGC (((..(((....)))))) | -15.4 | 44.5
GATCCCCTTGGGATC ((((((...)))))) | -37.4 | 63.6
CGTGTCGGAAACGAAACG (((.(((....))).))) | -35.6 | 47.1
GTTTACGGAAACGTAGAC ((.((((....)))).)) | -24.7 | 40.3
GCCAGGCGAAAGCACGGC (((..((....))..))) | -18.3 | 60.6
GGGTGAGGAAACTCACCC (((((((....))))))) | -33.8 | 68.6
GACAACGAAAGTTAGTC ((((((....))).))) | -24.7 | 42.4
GCGGCGATCCGC ((((....)))) | -16.7 | 54
GATCGGTATCCCGATC ((((((....)))))) | -34.5 | 57.3
GCAATAGGAAACTGTTGC ((((.((....)).)))) | -33 | 47.4

Sequence | folding enthalpy [1] [kcal/mol] | Tm [2] [°C]
GATCACGGACGTGATC ((((((....)))))) | -37.7 | 67.2
GCCGCGCGAAAGCACTGC ((.(.((....)).).)) | -18.7 | 38.2
GTAATGGGAAACCATCAC ((.((((....)))).)) | -17.7 | 28.8
GCTTTGCGAAAGCAGCGC ((..(((....)))..)) | -16.7 | 48.6
GCATACGAAAGTAAATGC ((((((....)))..))) | -30 | 42.6
GGCCTCGAAAGAGATGCC ((((((....)))..))) | -24.1 | 46.8
GTCCTCGGAAACGGGGAC ((((.((....)).)))) | -45.3 | 55.7
GATCTCCCAGGAGATC ((((((....)))))) | -36.4 | 56.8
GCTTAGCGAAAGCTTTGC ((..(((....)))..)) | -14.8 | 44.3
GAGTGCGAAAGCAGCCTC ((((((....)))..))) | -13.2 | 34.5
GAATCAGGAAACTGACTC ((.((((....)))).)) | -17.3 | 28.7
GCAGACGAAAGTCAATGC ((((((....)))..))) | -19.3 | 43.9
GCAGGACGAAAGTCGTGC (((.(((....))).))) | -42.8 | 62.6
GAGAACGGAAACATTCTC (((((.(....).))))) | -23.5 | 30.1
GCCCCGCGAAAGCGGTGC ((.((((....)))).)) | -15.7 | 61.5
GGAGGAGAAATCCTCC ((((((....)))))) | -40.8 | 54.4
GCGGCATTCCGC ((((....)))) | -23.7 | 56.1
GGAAGGCGAAAGCCTCC (((.(((....)))))) | -14.1 | 56.9
GATCACGGGGGTGATC ((((((....)))))) | -36.7 | 56.8
CGGGCGGAAACGCTCCG ((((((....))).))) | -26.4 | 54.2
GGAAATGGAAACATCTCC (((.(((....))).))) | -9.93 | 25.1
